Laboratory results reported in ChEMBL document CHEMBL1811823, “Quinazolinone linked pyrrolo[2,1-c][1,4]benzodiazepine (PBD) conjugates: Design, synthesis and biological evaluation as potential anticancer agents” (2010).
The source made the active and inactive calls. No cut-off for these calls is given here.

Experiments:
[1] = system: NCI/ADR-RES; assay: Growth inhibition of human NCI/ADR-RES cells by NCI anti-cancer screening method; type: functional
[2] = system: COLO 205; assay: Growth inhibition of human COLO205 cells by NCI anti-cancer screening method; type: functional
[3] = system: SR; assay: Growth inhibition of human SR cells by NCI anti-cancer screening method; type: functional
[4] = system: Nucleic Acid; assay: Binding affinity to calf thymus DNA assessed as change in melting temperature at 20 uM at pH 7 incubated for 18 hrs at 37 degC by thermal denaturation assay; type: nucleic-acid assay; conditions: Bos taurus
How it was run: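 CT-DNA (100 µM in phosphate) with 20 µM ligand, 1:5 [PBD]/[DNA], in 10 mM sodium phosphate/1 mM Na2EDTA buffer pH 7.00. Ligand added from methanol solution; incubated at 37 °C for 0 or 18 h. A260 monitored while heating 1 °C/min over 40–90 °C. Tm taken from d(A260)/dT maxima; ΔTm = Tm(DNA+PBD) − Tm(DNA alone). Values are means of at least three determinations, corrected for methanol cosolvent.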

[5] = system: OVCAR-8; assay: Growth inhibition of human OVCAR8 cells by NCI anti-cancer screening method; type: functional
[6] = system: A-375; assay: Increase in p53 protein expression in human A375 cells at 4 uM after 24 hrs by Western blot; type: functional, cell-based
How it was run: (§1)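 A375 cells (DMEM, 10% FCS, 37 °C, 5% CO2) were treated at 4 µM for 24 h. Lysates were loaded at 30 µg protein/lane on 12% SDS-PAGE and transferred to PVDF. Membranes were blocked 2 h in TBST, incubated with primary antibody overnight at 4 °C (p53 1:100, p27 1:500, NF-κB p65 1:500), then HRP secondary 1 h, with chemiluminescent detection. β-actin was the loading control; untreated and DMSO controls were run.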

[7] = system: A-375; assay: Cell cycle arrest in human A375 cells assessed as decrease in G2/M phase at 4 uM after 24 hrs by propidium iodide staining based flow cytometry; type: functional; design: scale not given: the % may be the effect or the level left
How it was run: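 A375 melanoma cells (DMEM, 10% FCS, 37 °C, 5% CO2) seeded at 5×10^5 per dish and grown 24 h, then exposed to 0–4 µM for 24 h. Harvested with trypsin-EDTA, fixed in ice-cold 70% ethanol, RNase A treated (1 mg/ml, 37 °C, 30 min), stained with propidium iodide and analysed by flow cytometry for phase distribution.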

[8] = system: NCI; assay: Growth inhibition of human Hs 578T cells by NCI anti-cancer screening method; type: functional
[9] = system: CCRF-CEM; assay: Growth inhibition of human CCRF-CEM cells by NCI anti-cancer screening method; type: functional
[10] = system: UACC-257; assay: Growth inhibition of human UACC257 cells by NCI anti-cancer screening method; type: functional
[11] = system: NCI-H522; assay: Growth inhibition of human NCI-H522 cells by NCI anti-cancer screening method; type: functional
[12] = system: BT-549; assay: Growth inhibition of human BT549 cells by NCI anti-cancer screening method; type: functional
[13] = system: A-375; assay: Induction of apoptosis in human A375 cells assessed as sub-G1 phase accumulation at 4 uM after 24 hrs by propidium iodide staining based flow cytometry; type: functional
How it was run: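 A375 cells (5×10^5 per 60 mm dish) were grown 24 h, then treated 24 h at 0–4 µM. Cells were harvested with trypsin-EDTA, fixed in ice-cold 70% ethanol for 30 min at 4 °C, treated with RNase A (1 mg/ml) for 30 min at 37 °C, and stained with propidium iodide. Cell-cycle distribution, including the sub-G1 fraction, was measured by flow cytometry. DMSO-exposed cells were the control.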

[14] = system: SNB-75; assay: Growth inhibition of human SNB75 cells by NCI anti-cancer screening method; type: functional
[15] = system: A-375; assay: Increase in p27 protein expression in human A375 cells at 4 uM after 24 hrs by Western blot; type: functional, cell-based; how it was run: as §1
[16] = system: A-375; assay: Cytotoxicity against human A375 cells assessed as cell viability after 24 hrs by MTT assay; type: functional
How it was run: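 A375 cells seeded at 10,000/well, incubated overnight, then treated for 24 h. MTT added at 10% of culture volume for 2 h at 37 °C. Formazan dissolved in 20% SDS/50% DMF overnight at 37 °C; absorbance read at 570 nm against a medium blank. Viability expressed as percent of untreated cells.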

[17] = system: TK-10; assay: Growth inhibition of human TK10 cells by NCI anti-cancer screening method; type: functional
[18] = system: HL-60; assay: Growth inhibition of human HL-60(TB) cells by NCI anti-cancer screening method; type: functional
How it was run: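 Cells grown in RPMI 1640 with 10% FBS and 2 mM L-glutamine were plated at a density set by doubling time. They were held 24 h at 37 °C in 5% CO2 before drug was added, then exposed continuously for 48 h. Cells were fixed with cold TCA (10% final) for 60 min at 4 °C and stained with 0.4% SRB. Bound dye was eluted in 10 mM Tris base and read at 540 nm. Percent growth was taken versus control wells.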

[19] = system: MDA-MB-468; assay: Growth inhibition of human MDA-MB-468 cells by NCI anti-cancer screening method; type: functional
[20] = system: CAKI-1; assay: Growth inhibition of human Caki1 cells by NCI anti-cancer screening method; type: functional
[21] = system: Malme-3M; assay: Growth inhibition of human MALME-3M cells by NCI anti-cancer screening method; type: functional
[22] = system: 786-0; assay: Growth inhibition of human 786-0 cells by NCI anti-cancer screening method; type: functional
[23] = system: NCI; assay: Growth inhibition of human RXF393 cells by NCI anti-cancer screening method; type: functional
[24] = system: LOX IMVI; assay: Growth inhibition of human LOXIMVI cells by NCI anti-cancer screening method; type: functional
[25] = system: MDA-MB-231; assay: Growth inhibition of human MDA-MB-231 cells by NCI anti-cancer screening method; type: functional
[26] = system: NCI-H460; assay: Growth inhibition of human NCI-H460 cells by NCI anti-cancer screening method; type: functional
[27] = system: HCC 2998; assay: Growth inhibition of human HCC2998 cells by NCI anti-cancer screening method; type: functional
[28] = system: HCT-116; assay: Growth inhibition of human HCT116 cells by NCI anti-cancer screening method; type: functional
[29] = system: SK-MEL-2; assay: Growth inhibition of human SK-MEL-2 cells by NCI anti-cancer screening method; type: functional

COc1cc2c(cc1OCCCCCOc1ccc(-n3c(C)nc4ccccc4c3=O)cc1)N=C[C@@H]1CCCN1C2=O
GI50 [1]: 1730 nM
GI50 [2]: 180 nM
GI50 [3]: 110 nM
ΔTm [4]: 2.3 °C
GI50 [5]: 340 nM
Activity [6]: Active
Activity [7]: 9.15%
GI50 [8]: 160 nM
GI50 [9]: 160 nM
GI50 [10]: 390 nM
GI50 [11]: 120 nM
GI50 [12]: 110 nM
Activity [13]: 31.52%
GI50 [14]: 380 nM
Activity [15]: Active
Activity [16]: 49.01%
GI50 [17]: 310 nM
GI50 [18]: 180 nM
GI50 [19]: 160 nM
GI50 [20]: 190 nM
GI50 [21]: 230 nM
GI50 [22]: 170 nM
GI50 [23]: 210 nM
GI50 [24]: 150 nM
GI50 [25]: 170 nM
GI50 [26]: 200 nM
GI50 [27]: 260 nM
GI50 [28]: 150 nM
GI50 [29]: 420 nM
